According to ChEMBL document CHEMBL1152865, “Synthesis and antimycobacterial activities of novel 6-nitroquinolone-3-carboxylic acids” (Eur J Med Chem, 2009):
Values after ≈ are worked out from the molar mass of the structure shown.

Experiments:
Mus musculus [1] = assay: Phototoxicity in Swiss albino mouse exposed to 4 hrs of 18 J/cm'2 UV light irradiation assessed as ear thickness at 140 mg/kg, po after 96 hrs; format: organism-based; set-up: dose 140 mg/kg, route oral; settings: in vivo
Procedure, shortened: (§1)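 Female Swiss albino mice about 2 months old, 20-25 g, fasted at least 18 h, six per group. Single oral gavage of 140 mg/kg; vehicle 0.5% aqueous sodium carboxymethylcellulose at 10 ml/kg; lomefloxacin HCl 140 mg/kg as positive control. UVA for 4 h (about 18 J/cm²) from dosing. Both ears scored for erythema, edema and thickness pre-dose, at 4 h, and at about 24, 48, 72 and 96 h.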

Mus musculus [2] = assay: Phototoxicity in Swiss albino mouse exposed to 4 hrs of 18 J/cm'2 UV light irradiation assessed as erythema at 140 mg/kg, po; format: organism-based; set-up: dose 140 mg/kg, route oral; settings: in vivo; procedure, shortened: as §1
Mus musculus [3] = assay: Phototoxicity in Swiss albino mouse assessed as erythema at 140 mg/kg, po after 4 hrs of 18 J/cm'2 UV light irradiation; format: organism-based; set-up: dose 140 mg/kg, route oral; settings: in vivo; procedure, shortened: as §1
Mus musculus [4] = assay: Phototoxicity in Swiss albino mouse exposed to 4 hrs of 18 J/cm'2 UV light irradiation assessed as erythema at 140 mg/kg, po after 24 hrs; format: organism-based; set-up: dose 140 mg/kg, route oral; settings: in vivo; procedure, shortened: as §1
Mus musculus [5] = assay: Phototoxicity in Swiss albino mouse exposed to 4 hrs of 18 J/cm'2 UV light irradiation assessed as erythema at 140 mg/kg, po after 48 hrs; format: organism-based; set-up: dose 140 mg/kg, route oral; settings: in vivo; procedure, shortened: as §1
Mus musculus [6] = assay: Phototoxicity in Swiss albino mouse exposed to 4 hrs of 18 J/cm'2 UV light irradiation assessed as erythema at 140 mg/kg, po after 72 hrs; format: organism-based; set-up: dose 140 mg/kg, route oral; settings: in vivo; procedure, shortened: as §1
Mus musculus [7] = assay: Phototoxicity in Swiss albino mouse exposed to 4 hrs of 18 J/cm'2 UV light irradiation assessed as erythema at 140 mg/kg, po after 96 hrs; format: organism-based; set-up: dose 140 mg/kg, route oral; settings: in vivo; procedure, shortened: as §1
[8] = system: Mycobacterium tuberculosis; assay: Antibacterial activity against Mycobacterium tuberculosis H37Rv by agar dilution method; format: functional
Procedure, shortened: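 Agar dilution in Middlebrook 7H11 agar supplemented with OADC, following an approach similar to NCCLS guidance. MIC determined in duplicate.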

[9] = system: Mycolicibacterium smegmatis; assay: Antibacterial activity against Mycobacterium smegmatis ATCC 14468 by agar dilution method; format: functional
Procedure, shortened: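 Agar dilution on Middlebrook 7H11 agar with OADC supplement, following an NCCLS-type procedure; MIC read in duplicate.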

[10] = Cytotoxicity against african green monkey Vero cells after 72 hrs by MTT assay; format: cell-based; settings: chlorocebus sabaeus
Procedure, shortened: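 Cells exposed to compound for 72 h; viability from cellular MTT conversion to formazan; CC50 derived.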

[11] = system: Mycobacterium tuberculosis; assay: Antimycobacterial activity against Mycobacterium tuberculosis ATCC 35801 infected in CD1 mouse assessed as bacterial load in lungs at 50 mg/kg, ip administered 10 days postinfection for 10 days measured after 35 days of infection; format: functional; settings: route intraperitoneal
Procedure, shortened: (§2)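 Six-week-old female CD-1 mice, six per group, infected intravenously via the caudal vein with approximately 10⁷ viable M. tuberculosis ATCC 35801. Intraperitoneal treatment ran days 10–20 post-infection. At day 35, spleen and right lung were homogenized, serially 10-fold diluted and plated on 7H10 agar, incubated 37 °C, 4 weeks. Log CFU compared with vehicle-treated controls.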

[12] = system: Mycobacterium tuberculosis; assay: Antimycobacterial activity against Mycobacterium tuberculosis ATCC 35801 infected in CD1 mouse assessed as bacterial load in spleen at 50 mg/kg, ip administered 10 days postinfection for 10 days measured after 35 days of infection; format: functional; settings: route intraperitoneal; procedure, shortened: as §2
[13] = Inhibition of Mycobacterium smegmatis DNA gyrase assessed as inhibition of relaxed circular pUC18 supercoiling activity by agarose gel electrophoresis; set-up: species or system Mycolicibacterium smegmatis
Procedure, shortened: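 Gyrase purified from M. smegmatis, pre-incubated with compound in DMSO. Then 400 ng relaxed pUC18 added in 35 mM Tris-HCl pH 7.5, 5 mM MgCl2, 25 mM potassium glutamate, 2 mM spermidine, 2 mM ATP, BSA, yeast tRNA and 5% glycerol. Incubated 30 min at 37 °C; read-out by agarose gel electrophoresis. Ciprofloxacin and 5% DMSO reactions run as controls.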

Mus musculus [14] = assay: Phototoxicity in Swiss albino mouse exposed to 18 J/cm'2 UV light irradiation assessed as ear thickness at 140 mg/kg, po; format: organism-based; set-up: dose 140 mg/kg, route oral; settings: in vivo; procedure, shortened: as §1
Mus musculus [15] = assay: Phototoxicity in Swiss albino mouse assessed as ear thickness at 140 mg/kg, po measured after 4 hrs of 18 J/cm'2 UV light irradiation; format: organism-based; set-up: dose 140 mg/kg, route oral; settings: in vivo; procedure, shortened: as §1
Mus musculus [16] = assay: Phototoxicity in Swiss albino mouse exposed to 4 hrs of 18 J/cm'2 UV light irradiation assessed as ear thickness at 140 mg/kg, po after 24 hrs; format: organism-based; set-up: dose 140 mg/kg, route oral; settings: in vivo; procedure, shortened: as §1
Mus musculus [17] = assay: Phototoxicity in Swiss albino mouse exposed to 4 hrs of 18 J/cm'2 UV light irradiation assessed as ear thickness at 140 mg/kg, po after 48 hrs; format: organism-based; set-up: dose 140 mg/kg, route oral; settings: in vivo; procedure, shortened: as §1
Mus musculus [18] = assay: Phototoxicity in Swiss albino mouse exposed to 4 hrs of 18 J/cm'2 UV light irradiation assessed as ear thickness at 140 mg/kg, po after 72 hrs; format: organism-based; set-up: dose 140 mg/kg, route oral; settings: in vivo; procedure, shortened: as §1
[19] = system: Mycobacterium tuberculosis; assay: Antimycobacterial activity against Mycobacterium tuberculosis ATCC 35801 infected in CD1 mouse assessed as bacterial load in lungs at 25 mg/kg, ip administered 10 days postinfection for 10 days measured after 35 days of infection; format: functional; settings: route intraperitoneal; procedure, shortened: as §2
[20] = system: Mycobacterium tuberculosis; assay: Antimycobacterial activity against Mycobacterium tuberculosis ATCC 35801 infected in CD1 mouse assessed as bacterial load in spleen at 25 mg/kg, ip administered 10 days postinfection for 10 days measured after 35 days of infection; format: functional; settings: route intraperitoneal; procedure, shortened: as §2

SMILES	Activity (Mus musculus [1]) [mm]	Activity (Mus musculus [2])	Activity (Mus musculus [3])	Activity (Mus musculus [4])	Activity (Mus musculus [5])	Activity (Mus musculus [6])	Activity (Mus musculus [7])	MIC [8] [µM]	MIC [9] [µM]	CC50 at 72 h [10] [µM]	log10cfu [11]	log10cfu [12]	IC50 [13] [µg/mL]	Activity (Mus musculus [14]) [mm]	Activity (Mus musculus [15]) [mm]	Activity (Mus musculus [16]) [mm]	Activity (Mus musculus [17]) [mm]	Activity (Mus musculus [18]) [mm]	log10cfu [19]	log10cfu [20]
O=C(O)c1cn(C2CC2)c2cc(N3CCN(Cc4ccc5c(c4)OCO5)CC3)c([N+](=O)[O-])cc2c1=O	0.29	Non-toxic	Non-toxic	Non-toxic	Non-toxic	Non-toxic	Non-toxic	0.08 (≈ 0.0394 µg/mL)	0.79 (≈ 0.389 µg/mL)	127	5.21	4.87	30 (≈ 60.9 µM)	0.25	0.27	0.28	0.28	0.31	–	–
CN1CCN(c2cc3c(cc2[N+](=O)[O-])c(=O)c(C(=O)O)cn3C2CC2)CC1c1ccccc1 (stereo not given)	0.34	Non-toxic	Non-toxic	–	Non-toxic	Non-toxic	Non-toxic	0.2 (≈ 0.0897 µg/mL)	0.87 (≈ 0.39 µg/mL)	136	–	–	30 (≈ 66.9 µM)	0.3	0.31	0.3	0.32	0.32	–	–
COc1c(N2CCNC(C)C2)c(F)cc2c(=O)c(C(=O)O)cn(C3CC3)c12 (stereo not given) [GATIFLOXACIN]	–	–	–	–	–	–	–	1.04 (≈ 0.39 µg/mL)	2.08 (≈ 0.781 µg/mL)	> 155	6.02	6.92	–	–	–	–	–	–	–	–
NNC(=O)c1ccncc1 [ISONIAZID]	–	–	–	–	–	–	–	0.36 (≈ 0.0494 µg/mL)	45.6 (≈ 6.25 µg/mL)	> 456	–	–	–	–	–	–	–	–	5.86	4.71
CCn1cc(C(=O)O)c(=O)c2cc(F)c(N3CCNC(C)C3)c(F)c21 (stereo not given) [LOMEFLOXACIN]	0.6	Non-toxic	Toxic	Toxic	Toxic	Toxic	Toxic	–	–	–	–	–	–	0.31	0.4	0.48	0.53	0.64	–	–
